ChEMBL document CHEMBL1240504, “Synthesis of substituted thieno[2,3-d]pyrimidine-2,4-dithiones and their S-glycoside analogues as potential antiviral and antibacterial agents” (Eur J Med Chem, 2010)
Converted amounts (≈) assume the structure as drawn.

How the values were obtained:
[1] = test system: Escherichia coli; assay: Antibacterial activity against Escherichia coli MTCC 41 after 12 to 16 hrs by turbidity assay; assay type: functional
How it was run: (§1)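 Broth dilution MIC in LB broth. Tubes inoculated, incubated 12–16 h and scored by eye for turbidity (growth) versus clear (no growth).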

[2] = test system: Escherichia coli; assay: Antibacterial activity against Escherichia coli MTCC 41 at 128 mg/ml after 16 hrs by disk diffusion test; assay type: functional; set-up: dose or concentration left out as unconfirmed; settings: MTCC 41, 16 h, read-out: IZ
[3] = test system: Escherichia coli; assay: Antibacterial activity against Escherichia coli MTCC 41 at 64 mg/ml after 16 hrs by disk diffusion test; assay type: functional; set-up: dose or concentration left out as unconfirmed; settings: MTCC 41, 16 h, read-out: IZ
[4] = test system: Staphylococcus aureus; assay: Antibacterial activity against Staphylococcus aureus MTCC 1144 after 12 to 16 hrs by turbidity assay; assay type: functional; how it was run: as §1
[5] = test system: Staphylococcus aureus; assay: Antibacterial activity against Staphylococcus aureus MTCC 1144 at 128 mg/ml after 16 hrs by disk diffusion test; assay type: functional; set-up: dose or concentration left out as unconfirmed; settings: MTCC 1144, 16 h, read-out: IZ
[6] = test system: Staphylococcus aureus; assay: Antibacterial activity against Staphylococcus aureus MTCC 1144 at 64 mg/ml after 16 hrs by disk diffusion test; assay type: functional; settings: MTCC 1144, 16 h, read-out: IZ
How it was run: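 Disk diffusion (zone of inhibition). Bacterial isolate spread evenly over an agar plate. A filter disk carrying a known amount of compound was placed on the surface and the compound left to diffuse. The inhibition zone in the lawn was read after 16 h incubation.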

[7] = test system: Pseudomonas putida; assay: Antibacterial activity against ampicillin-resistant Pseudomonas putida MTCC 1072 after 12 to 16 hrs by turbidity assay; assay type: functional; how it was run: as §1
[8] = test system: Pseudomonas putida; assay: Antibacterial activity against ampicillin-resistant Pseudomonas putida MTCC 1072 at 128 mg/ml after 16 hrs by disk diffusion test; assay type: functional; set-up: dose or concentration left out as unconfirmed; settings: MTCC 1072, 16 h, read-out: IZ
[9] = test system: Pseudomonas putida; assay: Antibacterial activity against ampicillin-resistant Pseudomonas putida MTCC 1072 at 64 mg/ml after 16 hrs by disk diffusion test; assay type: functional; set-up: dose or concentration left out as unconfirmed; settings: MTCC 1072, 16 h, read-out: IZ
[10] = test system: Human alphaherpesvirus 1; assay: Antiviral activity against HSV1 infected in african green monkey Vero cells after 6 hrs by plaque reduction assay; assay type: functional; set-up: scale not given: the % may be the effect or the level left
How it was run: (§2)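 Modified plaque reduction in 96-well trays with no thickening overlay. Compounds dissolved in DMSO and diluted into medium, then serially diluted and added in triplicate to confluent Vero monolayers. Titred HSV-1 added in medium with 10% calf serum. Incubated 6 h at 37 °C, 5% CO2. Cells fixed with 3.7% formaldehyde and examined visually. The end-point concentration was taken from the dilution series.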

[11] = test system: Vero; assay: Cytotoxicity against african green monkey Vero cells assessed as loss of monolayer present around the plaques; assay type: cell-based; settings: Chlorocebus sabaeus
How it was run: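 Vero monolayers in serial-dilution trays with HSV-1, run in triplicate, 6 h at 37 °C, 5% CO2. Cells fixed with 3.7% formaldehyde and examined visually. IC50 is the concentration giving about 50% loss of the monolayer around HSV-1 plaques.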

[12] = test system: Human immunodeficiency virus 1; assay: Antiviral activity against HIV1 infected in human CEM cells assessed as protection against virus-induced cytopathic effect after 6 days by XTT assay; assay type: functional, organism-based; settings: Human immunodeficiency virus 1, CCRF-CEM, 144 h
How it was run: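 CEM T4 lymphocytes received serially diluted compounds (DMSO stock diluted 1:100 in medium, 1:200 final dilution), then HIV-1. Incubated 6 days at 37 °C, 5% CO2. Formazan read spectrophotometrically after XTT, with microscopic check for viable cells. EC50 is the concentration giving 50% protection against the HIV cytopathic effect. AZT-treated wells served as positive control.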

[13] = test system: CCRF-CEM; assay: Cytotoxicity against […] human CEM cells after 6 days by XTT assay; assay type: cell-based; settings: 144 h
How it was run: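 Uninfected CEM cultures given serial compound dilutions (DMSO, 1:200 final dilution). Incubated 6 days at 37 °C, 5% CO2, then read by XTT formazan. IC50 is the molar concentration causing 50% inhibition of cell growth.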

[14] = Therapeutic index, ratio of IC50 for human CEM cells to EC50 for HIV1; assay type: cell-based, CCRF-CEM; settings: read-out: Ratio IC50/EC50
How it was run: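 CEM T4 lymphocytes, with or without HIV-1, were incubated with serially diluted compounds (DMSO solution diluted 1:100 in medium; 1:200 final dilution after cells and virus were added) at 37 °C in 5% CO2 for 6 days. Controls were untreated and AZT-treated. Read-out was XTT formazan, measured spectrophotometrically plus microscopy. EC50 is 50% protection from cytopathic effect; IC50 is 50% growth inhibition in uninfected cultures.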

[15] = test system: Human alphaherpesvirus 1; assay: Antiviral activity against HSV1 infected in african green monkey Vero cells assessed as minimum antiviral concentration after 6 hrs; assay type: functional; how it was run: as §2

Compound | MIC [1] | zone of inhibition [2] | zone of inhibition [3] | MIC [4] | zone of inhibition [5] | zone of inhibition at 64000 µg/mL [6] | MIC [7] | zone of inhibition [8] | zone of inhibition [9] | Activity [10] | IC50 [11] | EC50 [12] | IC50 [13] | selectivity ratio [14] | MAC [15]
OC[C@H]1O[C@@H](Sc2nc3sc4c(c3c(=S)[nH]2)CCCCC4)[C@H](O)[C@@H](O)[C@@H]1O | > 128 µg/mL | < 1 mm | < 1 mm | > 128 µg/mL | < 1 mm | < 1 mm | > 128 µg/mL | < 1 mm | < 1 mm |  |  |  |  |  | 
CCOC(=O)c1nn(-c2ccc(C)cc2)c2nc3sc4c(c3c(=S)n12)CCCC4 | 128 µg/mL (≈ 301 µM) | > 3 mm | < 1 mm | 128 µg/mL (≈ 301 µM) | > 3 mm | > 2 mm | 128 µg/mL (≈ 301 µM) | > 3 mm | < 1 mm |  |  |  |  |  | 
CSc1nc2sc3c(c2c(=S)[nH]1)CCCC3 | 128 µg/mL (≈ 477 µM) | > 3 mm | < 1 mm | 128 µg/mL (≈ 477 µM) | > 3 mm | < 1 mm | 128 µg/mL (≈ 477 µM) | > 3 mm | < 1 mm | 0% | 0.64 µM | > 100 µM | > 100 µM | > 1 | 
C[C@@]1(CO)[C@H](O)CC[C@@]2(C)[C@H]1CC[C@H]1C[C@@H]3C[C@@]12CC[C@]3(O)CO [APHIDICOLIN] |  |  |  |  |  |  |  |  |  | 100% | 0.58 µM |  |  |  | 0.02 µM
S=c1c2c3c(sc2nc2n(-c4ccccc4)nc(-c4ccccc4)n12)CCCC3 | 128 µg/mL (≈ 309 µM) | > 3 mm | < 1 mm | 128 µg/mL (≈ 309 µM) | > 3 mm | < 1 mm | 128 µg/mL (≈ 309 µM) | > 3 mm | < 1 mm |  |  |  |  |  | 
Cc1cn([C@H]2C[C@H](N=[N+]=[N-])[C@@H](CO)O2)c(=O)[nH]c1=O [ZIDOVUDINE] |  |  |  |  |  |  |  |  |  |  |  |  | 0.7 µM |  | 
CC(=O)OC[C@H]1O[C@@H](Sc2nc3sc4c(c3c(=S)[nH]2)CCCC4)[C@H](OC(C)=O)[C@@H](OC(C)=O)[C@@H]1OC(C)=O | > 128 µg/mL | > 2 mm | < 1 mm | > 128 µg/mL | < 1 mm | < 1 mm | > 128 µg/mL | > 2 mm | > 2 mm | 0% | 0.56 µM | > 100 µM | > 100 µM | > 1 | 
CC(=O)OC[C@H]1O[C@@H](Sc2nc3sc4c(c3c(=S)[nH]2)CCCC4)[C@@H](OC(C)=O)[C@@H]1OC(C)=O | 64 µg/mL (≈ 125 µM) | > 3 mm | > 3 mm | 64 µg/mL (≈ 125 µM) | > 3 mm | > 3 mm | 128 µg/mL (≈ 250 µM) | > 3 mm | < 1 mm | 0% | 1.39 µM | > 100 µM | > 100 µM | > 1 | 
CC(=O)c1nn(-c2ccc([N+](=O)[O-])cc2)c2nc3sc4c(c3c(=S)n12)CCCC4 | 64 µg/mL (≈ 150 µM) | > 3 mm | > 3 mm | > 128 µg/mL | > 2 mm | > 2 mm | 128 µg/mL (≈ 301 µM) | > 3 mm | > 2 mm |  |  |  |  |  | 
CC(=O)c1nn(-c2ccc(Cl)cc2)c2nc3sc4c(c3c(=S)n12)CCCCC4 |  |  |  |  |  |  |  |  |  | 0% | 0.07 µM | > 100 µM | > 100 µM | > 1 | 
CC1(C)S[C@@H]2[C@H](NC(=O)[C@H](N)c3ccccc3)C(=O)N2[C@H]1C(=O)O [AMPICILLIN] | 16 µg/mL (≈ 45.8 µM) | > 5 mm | > 5 mm |  | > 5 mm | > 5 mm | > 256 µg/mL | 0 mm | 0 mm |  |  |  |  |  | 
CSc1nc2sc3c(c2c(=S)[nH]1)CCCCC3 | 128 µg/mL (≈ 453 µM) | > 3 mm | < 1 mm | 128 µg/mL (≈ 453 µM) | > 3 mm | > 2 mm | 128 µg/mL (≈ 453 µM) | > 3 mm | < 1 mm | 0% | 0.45 µM | > 100 µM | > 100 µM | > 1 | 
CC(=O)c1nn(-c2ccc(Cl)cc2)c2nc3sc4c(c3c(=S)n12)CCCC4 |  |  |  |  |  |  |  |  |  | 0% | 0.09 µM | > 100 µM | > 100 µM | > 1 | 
OC[C@H]1O[C@@H](Sc2nc3sc4c(c3c(=S)[nH]2)CCCCC4)[C@H](O)[C@@H](O)[C@H]1O |  |  |  |  |  |  |  |  |  | 0% | 0.38 µM | > 100 µM | > 100 µM | > 1 | 
CC(=O)OC[C@H]1O[C@@H](Sc2nc3sc4c(c3c(=S)[nH]2)CCCCC4)[C@@H](OC(C)=O)[C@@H]1OC(C)=O | > 128 µg/mL | < 1 mm | < 1 mm | > 128 µg/mL | < 1 mm | < 1 mm | > 128 µg/mL | < 1 mm | < 1 mm | 0% | 1.15 µM | > 100 µM | > 100 µM | > 1 | 
S=c1[nH]c(=S)c2c3c(sc2[nH]1)CCCCC3 | 64 µg/mL (≈ 238 µM) | > 3 mm | > 3 mm | > 128 µg/mL | > 2 mm | > 2 mm | 128 µg/mL (≈ 477 µM) | > 3 mm | > 2 mm | 0% | 0.09 µM | > 100 µM | 5.25 µM | > 19.1 | 
S=c1[nH]c(=S)c2c3c(sc2[nH]1)CCCC3 | 64 µg/mL (≈ 252 µM) | > 3 mm | > 3 mm | 128 µg/mL (≈ 503 µM) | > 3 mm | < 1 mm | 128 µg/mL (≈ 503 µM) | > 3 mm | < 1 mm | 0% | 0.07 µM | > 100 µM | 6.5 µM | > 15.4 | 
CC(=O)OC[C@H]1O[C@@H](Sc2nc3sc4c(c3c(=S)[nH]2)CCCCC4)[C@H](OC(C)=O)[C@@H](OC(C)=O)[C@@H]1OC(C)=O | > 128 µg/mL | > 2 mm | > 2 mm | > 128 µg/mL | > 2 mm | > 2 mm | 128 µg/mL (≈ 214 µM) | > 3 mm | > 2 mm |  |  |  |  |  | 
OC[C@H]1O[C@@H](Sc2nc3sc4c(c3c(=S)[nH]2)CCCC4)[C@H](O)[C@@H](O)[C@@H]1O | > 128 µg/mL | < 1 mm | < 1 mm | > 128 µg/mL | < 1 mm | < 1 mm | 128 µg/mL (≈ 307 µM) | > 3 mm | < 1 mm | 0% | 0.61 µM | > 100 µM | > 100 µM | > 1 | 
